The results in this text go back to ChEMBL document CHEMBL5143652, “Quinazolinones as allosteric fourth-generation EGFR inhibitors for the treatment of NSCLC” (Bioorg Med Chem Lett, 2022).

Each structure is given as a SMILES string. pIC50: −log10 of the molar value. The source made the active and inactive calls. No cut-off for these calls is given here.

The subject of data set [1] is BaF3. The data set is described as follows: Antiproliferative activity against mouse BaF3 cells harboring EGFR L858R/T790M double mutant assessed as inhibition of cell growth in presence of cetuximab. The class given is functional, cell-based. In a few lines:
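Ba/F3 proliferation assay, second readout: cells co-treated with cetuximab to prevent EGFR dimer formation. Cellular IC50 is reported in μM.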

The target in data set [2] is Epidermal growth factor receptor (Homo sapiens, UniProt P00533, L858R/T790M). Kind of data set: biochemical.
Sequence of Epidermal growth factor receptor (P00533 25-1210 T790M/L858R limits assumed): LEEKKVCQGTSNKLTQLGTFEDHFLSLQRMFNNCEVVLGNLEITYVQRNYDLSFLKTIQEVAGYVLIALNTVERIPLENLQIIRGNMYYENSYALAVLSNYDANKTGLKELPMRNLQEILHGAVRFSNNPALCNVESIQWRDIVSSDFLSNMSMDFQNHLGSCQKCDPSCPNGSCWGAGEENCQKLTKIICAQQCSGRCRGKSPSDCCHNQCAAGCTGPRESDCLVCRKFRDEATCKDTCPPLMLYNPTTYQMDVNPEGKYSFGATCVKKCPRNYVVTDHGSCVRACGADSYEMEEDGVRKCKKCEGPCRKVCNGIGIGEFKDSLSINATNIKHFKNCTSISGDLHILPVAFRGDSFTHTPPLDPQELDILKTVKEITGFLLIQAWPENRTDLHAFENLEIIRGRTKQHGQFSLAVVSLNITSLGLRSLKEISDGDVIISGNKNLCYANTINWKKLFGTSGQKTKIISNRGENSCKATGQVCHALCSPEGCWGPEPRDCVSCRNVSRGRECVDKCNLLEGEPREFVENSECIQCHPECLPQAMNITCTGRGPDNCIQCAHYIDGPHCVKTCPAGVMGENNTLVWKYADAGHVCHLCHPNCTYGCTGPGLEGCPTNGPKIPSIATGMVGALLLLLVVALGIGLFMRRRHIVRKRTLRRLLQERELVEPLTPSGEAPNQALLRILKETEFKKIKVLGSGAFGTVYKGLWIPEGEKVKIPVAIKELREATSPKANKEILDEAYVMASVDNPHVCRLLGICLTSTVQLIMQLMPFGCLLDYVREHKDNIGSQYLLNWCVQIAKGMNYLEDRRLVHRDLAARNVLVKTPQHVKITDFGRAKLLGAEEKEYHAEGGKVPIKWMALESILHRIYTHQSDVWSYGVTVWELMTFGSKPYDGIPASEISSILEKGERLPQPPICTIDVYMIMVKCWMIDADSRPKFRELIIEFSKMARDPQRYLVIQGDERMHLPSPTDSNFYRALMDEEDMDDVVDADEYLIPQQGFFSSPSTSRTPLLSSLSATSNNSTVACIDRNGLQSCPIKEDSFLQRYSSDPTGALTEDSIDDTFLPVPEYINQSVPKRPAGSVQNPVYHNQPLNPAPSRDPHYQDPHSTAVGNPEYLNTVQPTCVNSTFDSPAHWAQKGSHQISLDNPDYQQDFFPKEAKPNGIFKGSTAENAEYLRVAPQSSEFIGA
For data set [3], the system named is BaF3. The data set is described as follows: Antiproliferative activity against mouse BaF3 cells harboring EGFR L858R/T790M double mutant assessed as inhibition of cell growth. The class given is functional, cell-based. In a few lines: (§1)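 Ba/F3 proliferation assay with the compound alone (single-agent readout, no cetuximab). Cellular IC50 is reported in μM.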

Data set [4] deals with BaF3. Kind of data set: Antiproliferative activity against mouse BaF3 cells harboring EGFR L858R/T790M/C797S triple mutant assessed as inhibition of cell growth. The class given is functional, cell-based. In a few lines:
as §1

The nature of data set [5]: Half life in mouse at 3 mg/kg, iv. The note with it: in vivo. The class given is ADME, organism-based.
Data set [6] can be described thus: Clearance in mouse at 3 mg/kg, iv. The class given is ADME, organism-based. The note with it: in vivo.
The nature of data set [7]: AUC (0 to 8 hrs) in mouse at 3 mg/kg, iv or 20 mg/kg, po. The note with it: in vivo. The class given is ADME, organism-based. Also on record: dose 3 mg/kg, route iv.
A short description of data set [8]: Volume of distribution at steady state in mouse at 3 mg/kg, iv or 20 mg/kg, po. The note with it: in vivo, read-out: Vdss. The class given is ADME, organism-based.
Data set [9] can be described thus: Oral bioavailability in mouse at 20 mg/kg. The class given is ADME, organism-based. The note with it: in vivo.
Data set [10] relates to NCI-H1975. The data set is described as follows: Antitumor activity against human NCI-H1975 cells harboring EGFR L858R/T790M mutant xenografted in rat assessed as tumor growth inhibition at 25 mg/kg, po administered once daily for 20 days and measured on 35 day. The class given is functional, organism-based.
Data set [11] is described as follows: Oral bioavailability in rat at 10 mg/kg. The note with it: in vivo. The class given is ADME, organism-based.
For data set [12], the system named is NCI-H1975. The data set is described as follows: Antitumor activity against human NCI-H1975 cells harboring EGFR L858R/T790M mutant xenografted in rat assessed as slower regrowth of tumor at 50 mg/kg, po administered once daily for 20 days and measured on 35 day.
In data set [13] the test system is NCI-H1975. The data set is described as follows: Antitumor activity against human NCI-H1975 cells harboring EGFR L858R/T790M mutant xenografted in rat assessed as tumor growth inhibition at 50 mg/kg, po administered once daily for 20 days and measured on 35 day. The class given is functional, organism-based.
A short description of data set [14]: Half life in rat at 1 mg/kg, iv. The class given is ADME, organism-based. The note with it: in vivo.
Data set [15] can be described thus: Clearance in rat at 1 mg/kg, iv. The class given is ADME, organism-based. The note with it: in vivo.
The test system of data set [16] is NCI-H1975. Kind of data set: Antitumor activity against human NCI-H1975 cells harboring EGFR L858R/T790M mutant xenografted in rat assessed as slower regrowth of tumor at 50 mg/kg, po administered once daily for 20 days and measured on 35 day. The class given is functional, organism-based.

Turning to `CN1CCC(c2ccc(-c3ccc4c(c3)C(=O)N(C(C(=O)Nc3nccs3)c3cccc(F)c3)CC4)cc2)CC1` (configuration not stated), the pIC50 is 7.00 in [1], 8.49 in data set [2] and 5.83 in data set [3].

Consider `CN1CCN(c2ccc(-c3ccc4ccn(C(C(=O)Nc5nccs5)c5ccccc5)c(=O)c4c3)cc2)CC1` (configuration not stated), for which, in [3], the pIC50 is 5.73.

Take `CN1CCN(c2ccc(-c3ccc4c(c3)C(=O)N(C(C(=O)Nc3nccs3)c3cccc(F)c3)C4)cc2)CC1` (configuration not stated): the pIC50 in data set [2] was 8.74; in data set [3] it was 5.70.

For `CN1CCC(c2ccc(-c3ccc4c(=O)n(C(C(=O)Nc5nccs5)c5ccccc5)cnc4c3)cc2)CC1` (configuration not stated), the pIC50 in data set [1] is 6.65; in data set [2], 8.24; in data set [4], 6.05; in data set [3], 5.61.

Consider `CN1CCC(c2ccc(-c3ccc4c(c3)CCN(C(C(=O)Nc3nccs3)c3cccc(F)c3)C4=O)cc2)CC1` (configuration not stated), for which the negative logarithm of the IC50 (pIC50) in [2] is 8.66; in [3], 5.70.

With `CN1CCN(c2ccc(-c3ccc4c(=O)n(C(C(=O)Nc5nccs5)c5ccccc5)cnc4c3)cc2)CC1` (configuration not stated), the results for the pIC50 in data set [1], in data set [2] and in data set [3] were 6.43, 8.51 and 5.70, respectively.

In the case of `O=C(Nc1nccs1)C(c1cc(F)ccc1O)N1Cc2ccccc2C1=O` (configuration not stated), the pIC50 in data set [1] was 6.66; in data set [3] it was below 5.00.

In data set [5], `O=C(Nc1nccs1)C(c1cc(F)ccc1O)N1Cc2ccc(-c3ccc(N4CCNCC4)cc3)cc2C1=O` (configuration not stated) gave a half-life of 3 h. The pIC50 in data set [1] was 7.68; in data set [3] it was 6.21. The same molecule showed a clearance in data set [6] of 5 mL/min/kg. In data set [7], the AUC(0-t) came to 2520 ng·h/mL. The Vd in data set [8] is 0.6 L/kg.

In the case of `CN1CCC(c2ccc(-c3cc4c(=O)n(C(C(=O)Nc5nccs5)c5ccccc5)cnc4cc3F)cc2)CC1` (configuration not stated), the pIC50 was 7.14 in data set [1], 8.85 in [2], 6.55 in data set [4] and 5.52 in data set [3].

As to `CN1CCN(c2ccc(-c3ccc4c(c3)C(=O)N(C(C(=O)Nc3nccs3)c3ccccc3)C4)cc2)CC1` (configuration not stated), the pIC50 is 7.37 in data set [1], 9.05 in data set [2] and 5.59 in data set [3].

Regarding `CN1CCN(c2ccc(-c3ccc4c(c3)C(=O)N(C(C(=O)Nc3nccs3)c3cc(F)ccc3O)C4)cc2)CC1` (configuration not stated), the half-life in [5] is 2.8 h. The figures for the pIC50 in [1], in data set [2] and in [3] were 8.22, 9.52 and 6.31, respectively. Moreover, the clearance in data set [6] was 10.3 mL/min/kg. The F in data set [9] is 2%. Further, the AUC(0-t) in data set [7] came to 1350 ng·h/mL. Moreover, the Vd in [8] worked out at 1.8 L/kg.

In the case of `CN1CCC(c2ccc(-c3ccc4ncn(C(C(=O)Nc5nccs5)c5ccccc5)c(=O)c4c3)cc2)CC1` (configuration not stated), the pIC50 in data set [4] was 7.30; in data set [3], 6.11.

With `CN1CCC(c2ccc(-c3cc(F)c4ncn(C(C(=O)Nc5nccs5)c5ccccc5)c(=O)c4c3)cc2)CC1` (configuration not stated), the pIC50 in [1] is 8.00; in data set [4], 6.82; in [3], 6.09.

For the molecule `CN1CCC(c2ccc(-c3ccc4c(=O)n(C(C(=O)Nc5nccs5)c5ccccc5)ncc4c3)cc2)CC1` (configuration not stated), the values for the pIC50 in data set [2], in data set [4] and in data set [3] were 8.01, 6.00 and 5.91, respectively.

Consider `CN1CCN(c2ccc(-c3ccc4cnn(C(C(=O)Nc5nccs5)c5ccccc5)c(=O)c4c3)cc2)CC1` (configuration not stated), for which the pIC50 in [1] is 6.42; in [2], 7.99; in [3] it was 5.67.

As for `CN1CCC(c2ccc(-c3ccc4ccn(C(C(=O)Nc5nccs5)c5ccccc5)c(=O)c4c3)cc2)CC1` (configuration not stated), the pIC50 in data set [1] was 7.15; in [2], 8.74; in data set [4], 6.42; in [3], 5.82.

Regarding `CN1CCN(c2ccc(-c3ccc4c(=O)n(C(C(=O)Nc5nccs5)c5ccccc5)ccc4c3)cc2)CC1` (configuration not stated), the pIC50 in data set [1] is 7.21; in data set [2], 8.47; in [3], 5.90.

Regarding `CN1CCC(c2ccc(-c3ccc4c(c3)C(=O)N(C(C(=O)Nc3nccs3)c3cccc(F)c3)C4)cc2)CC1` (configuration not stated), the half-life in data set [5] was 3.1 h. Also, the pIC50 in [1] is 7.70; in [2], 9.70; in [4], 6.82; in [3] it was 5.97. Also, the clearance in [6] stood at 13.9 mL/min/kg. In [9], this molecule gave an F of 4%. Further, the AUC(0-t) in data set [7] amounted to 1000 ng·h/mL. For the same molecule, the Vd in [8] came to 2.4 L/kg.

As to `CN1CCC(c2ccc(-c3ccc4ncn(C(C(=O)Nc5nccs5)c5ccccc5)c(=O)c4n3)cc2)CC1` (configuration not stated), the pIC50 is 7.80 in data set [1], 7.05 in data set [4] and 5.77 in [3].

Regarding `CN1CCC(c2ccc(-c3cnc4ncn(C(C(=O)Nc5nccs5)c5ccccc5)c(=O)c4c3)cc2)CC1` (configuration not stated), the pIC50 is 7.64 in data set [1], 8.72 in data set [2], 6.51 in data set [4] and 5.94 in [3].

Regarding `CN1CCN(c2ccc(-c3ccc4ncn(C(C(=O)Nc5nccs5)c5ccccc5)c(=O)c4c3)cc2)CC1` (configuration not stated), the values for the pIC50 in data set [1], in data set [2] and in [3] were 7.68, 9.05 and 5.63, respectively.

`CN1CCC(c2ccc(-c3ccc4c(=O)n(C(C(=O)Nc5nccs5)c5ccccc5)ccc4c3)cc2)CC1` (configuration not stated): the pIC50 in data set [1] was 7.62; in data set [2], 8.92; in data set [4], 6.30; in data set [3], 5.89.

With `CN1CCN(c2ccc(-c3ccc4c(c3)C(=O)N(C(C(=O)Nc3nccs3)c3cccc(F)c3)CC4)cc2)CC1` (configuration not stated), the figures for the pIC50 in data set [1], in data set [2] and in data set [3] were 6.90, 8.17 and 5.80, respectively.

`CN1CCC(c2ccc(-c3ccc4c(c3)C(=O)N(C(C(=O)Nc3nccs3)c3cc(F)ccc3O)C4)cc2)CC1` (configuration not stated) showed a half-life in data set [5] of 2.3 h. For the same molecule, the negative logarithm of the IC50 (pIC50) was 8.22 in [1], 10.00 in data set [2] and 7.30 in data set [3]. This molecule also had a clearance in data set [6] of 15.7 mL/min/kg. In [9], this molecule showed an F of 15%. In data set [7], this molecule came in with an AUC(0-t) of 2400 ng·h/mL. Moreover, in [8], the Vd is 2.5 L/kg.

Take `CN1CCN(c2ccc(-c3ccc4c(=O)n(C(C(=O)Nc5nccs5)c5ccccc5)ncc4c3)cc2)CC1` (configuration not stated): the pIC50 in data set [1] was 5.78; in data set [3], 5.46.

As for `CN1CCC(c2ccc(-c3ccc4cnn(C(C(=O)Nc5nccs5)c5ccccc5)c(=O)c4c3)cc2)CC1` (configuration not stated), the pIC50 in data set [1] is 6.68; in [4], 6.36; in data set [3], 5.81.

As for `CN1CCC(c2ccc(-c3ccc4ncn(C(C(=O)Nc5nccs5)c5ccccc5)c(=O)c4c3F)cc2)CC1` (configuration not stated), the outcome in [10], in [12], in [13] and in data set [16] was Active. In data set [11], this molecule showed an F of 24%. For the same molecule, the t1/2 in [14] was determined as 3.5 h. This molecule yielded a clearance in [15] of 30 mL/min/kg.
